Test results published in ChEMBL document CHEMBL1123437, “Isozyme-specific enzyme inhibitors. 12. C- and N-methylmethionines as substrates and inhibitors of methionine adenosyltransferases of normal and hepatoma rat tissues” (J Med Chem, 1986).
Several values for one entry are separate records, joined by “and”; a condition that tells them apart may be missing. Equal entries are not always repeated. Blank lines part the entries; values can stand above or below the compound they belong to.

Experiments:
CSC[C@@H](C)C(N)C(=O)O = assay: (§1) Substrate activity with […] (M-T) form of rat methionine adenosyltransferase; assay type: protein assay
CSCC[C@](C)(N)C(=O)O = assay: as §1; assay type: protein assay
CSCC(C)C(N)C(=O)O [1] = assay: (§2) Substrate activity with […] form of rat methionine Adenosyltransferase; assay type: protein assay
CSCC[C@H](N)C(=O)O [2] = assay: as §2; assay type: protein assay
[3] = biological target: S-adenosylmethionine synthase isoform type-2 (Rattus norvegicus) (UniProt P18298); assay: Substrate activity with normal tissue form of rat Methionine adenosyltransferase II
Target sequence in this assay (P18298 whole entry, looked up, canonical isoform): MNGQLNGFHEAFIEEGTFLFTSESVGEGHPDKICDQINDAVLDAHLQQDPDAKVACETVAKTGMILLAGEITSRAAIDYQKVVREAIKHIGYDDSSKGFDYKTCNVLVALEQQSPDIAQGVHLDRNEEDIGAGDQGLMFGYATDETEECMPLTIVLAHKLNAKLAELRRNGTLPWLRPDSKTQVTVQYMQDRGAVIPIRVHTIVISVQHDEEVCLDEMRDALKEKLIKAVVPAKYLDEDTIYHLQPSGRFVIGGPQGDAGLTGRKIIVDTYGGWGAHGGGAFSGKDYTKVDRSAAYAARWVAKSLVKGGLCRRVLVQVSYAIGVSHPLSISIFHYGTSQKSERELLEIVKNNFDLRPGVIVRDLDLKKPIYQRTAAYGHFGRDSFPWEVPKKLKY

[4] = tested on: CS[C@H](C)C[C@H](N)C(=O)O; assay: (§3) Substrate activity with rat Methionine adenosyltransferase II
CSC(C)C[C@@H](N)C(=O)O = assay: as §3
CSCC(C)C(N)C(=O)O [5] = assay: as §3
CSCC[C@H](N)C(=O)O [6] = assay: as §3
[7] = biological target: T1, S-adenosylmethionine synthetase (MAT 1 and MAT 2) (Rattus norvegicus) (UniProt P13444+P18298); assay: Compound (3 mM) was tested for the inhibition of conversion of [14C]methionine to [14C]-AdoMet by M-T (hepatoma tissue) of rat methionine adenosyltransferase; assay type: protein assay
Outline: (§4)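 Radiometric [14C]Met→[14C]AdoMet assay with partially purified rat MAT (M-2 from kidney, 8.6 × 10^-6 units; M-T from Novikoff hepatoma, 7.9 × 10^-6 units). Derivative at 3 mM, 2 mM MgATP, pH 8.2 Tris/KCl/MgCl2/DTT buffer, 37 °C, 10 min. Acid-stopped; supernatant counted on phosphocellulose discs. No-ATP incubations served as controls.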

[8] = biological target: T1, S-adenosylmethionine synthetase (MAT 1 and MAT 2) (Rattus norvegicus); assay: Substrate activity as rate of conversion of [C14]-ATP to [C14]-Adomet in relation to KM value of methionine with M-T of rat methionine adenosyltransferase; assay type: protein assay
Outline: (§5)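 Kinetics with 0.4 mM [14C]ATP and 1.72 × 10^-6 units M-2 (kidney) or 1.58 × 10^-6 units M-T (hepatoma), 60 min, 37 °C, pH 8.2. Product resolved by paper electrophoresis and counted. KM and Vmax from linear double-reciprocal plots. Vmax expressed relative to L-Met = 100; reported as the relative Vmax/KM ratio.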

[9] = biological target: S-adenosylmethionine synthase isoform type-2 (Rattus norvegicus) (UniProt P18298); assay: Substrate activity of compound (4 mM) measured as the rate of conversion of [C14]-ATP to [C14]-Adomet in relation to KM value of methionine rat Methionine adenosyltransferase II; outline: as §5
Target sequence in this assay (P18298 whole entry, canonical isoform): as the sequence (P18298 whole entry, looked up, canonical isoform) above

[10] = Ratio of Vmax of normal tissue (M-T) form of rat methionine Adenosyltransferase to that of KM of normal tissue(M-T)form of rat methionine Adenosyltransferase; outline: as §5
[11] = biological target: S-adenosylmethionine synthase isoform type-2 (Rattus norvegicus) (UniProt P18298); assay: Compound (3 mM) was tested for the inhibition of conversion of [14C]methionine to [14C]AdoMet by rat Methionine adenosyltransferase II; outline: as §4
Target sequence in this assay (P18298 whole entry, canonical isoform): as the sequence (P18298 whole entry, looked up, canonical isoform) above

[12] = biological target: T1, S-adenosylmethionine synthetase (MAT 1 and MAT 2) (Rattus norvegicus); assay: Substrate level that produces half the maximal velocity(M-T) of rat methionine adenosyltransferase; assay type: protein assay
Outline: (§6)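 KM from linear double-reciprocal plots of velocity vs derivative concentration. Conditions: 0.4 mM [14C]ATP, 1.72 × 10^-6 units M-2 (rat kidney) or 1.58 × 10^-6 units M-T (Novikoff hepatoma), 60 min, 37 °C, Tris pH 8.2 with KCl/MgCl2/DTT. [14C]AdoMet derivative separated by paper electrophoresis and counted.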

[13] = Ratio of relative Vmax of normal tissue (M-2) form of rat methionine Adenosyltransferase to that of KM of normal tissue(M-2)form of rat methionine Adenosyltransferase; outline: as §5
[14] = biological target: S-adenosylmethionine synthase isoform type-2 (Rattus norvegicus) (UniProt P18298); assay: Compound (3 mM) was tested for the inhibition of conversion of [14C]methionine to [14C]AdoMet by M-2 (normal tissue) of rat methionine Adenosyltransferase; outline: as §4
Target sequence in this assay (P18298 whole entry, canonical isoform): as the sequence (P18298 whole entry, looked up, canonical isoform) above

[15] = biological target: T1, S-adenosylmethionine synthetase (MAT 1 and MAT 2) (Rattus norvegicus); assay: […](M-T) of rat methionine adenosyl transferase; assay type: protein assay; outline: as §6
[16] = biological target: T1, S-adenosylmethionine synthetase (MAT 1 and MAT 2) (Rattus norvegicus); assay: Compound (3 mM) was tested for the inhibition of conversion of [14C]methionine to [14C]-AdoMet by M-T (hepatoma tissue) of rat methionine Adenosyltransferase; assay type: protein assay; outline: as §4
[17] = biological target: T1, S-adenosylmethionine synthetase (MAT 1 and MAT 2) (Rattus norvegicus); assay: Substrate activity of compound (4 mM) measured as the rate of conversion of [C14]-ATP to [C14]-Adomet in relation to KM value of methionine with M-T of rat MAT; assay type: protein assay; outline: as §5
[18] = biological target: S-adenosylmethionine synthase isoform type-2 (Rattus norvegicus) (UniProt P18298); assay: Substrate activity of compound (4 mM) measured as the rate of conversion of [C14]-ATP to [C14]-Adomet in relation to KM value of methionine with rat Methionine adenosyltransferase II; outline: as §5
Target sequence in this assay (P18298 whole entry, canonical isoform): as the sequence (P18298 whole entry, looked up, canonical isoform) above

[19] = biological target: T1, S-adenosylmethionine synthetase (MAT 1 and MAT 2) (Rattus norvegicus); assay: Compound (3 mM) was tested for the inhibition of conversion of [14C]methionine to [14C]AdoMet by M-T (hepatoma tissue) of methionine adenosyltransferase; assay type: protein assay; outline: as §4
[20] = biological target: T1, S-adenosylmethionine synthetase (MAT 1 and MAT 2) (Rattus norvegicus); assay: Substrate level that produces half the maximal velocity(M-2) of rat methionine adenosyl transferase; assay type: protein assay; outline: as §6
[21] = biological target: T1, S-adenosylmethionine synthetase (MAT 1 and MAT 2) (Rattus norvegicus); assay: Substrate level that produces half the maximal velocity(M-2) of rat methionine adenosyltransferase; assay type: protein assay; outline: as §6
[22] = biological target: S-adenosylmethionine synthase isoform type-2 (Rattus norvegicus) (UniProt P18298); assay: Substrate activity of compound (4 mM) measured as the rate of conversion of [C14]-ATP to [C14]-Adomet in relation to KM value of methionine of rat Methionine adenosyltransferase II; outline: as §5
Target sequence in this assay (P18298 whole entry, canonical isoform): as the sequence (P18298 whole entry, looked up, canonical isoform) above

[23] = biological target: S-adenosylmethionine synthase isoform type-2 (Rattus norvegicus) (UniProt P18298); assay: Rate of conversion of [C14]-ATP to [C14]-Adomet in relation to KM value of methionine with Methionine adenosyltransferase II; outline: as §5
Target sequence in this assay (P18298 whole entry, canonical isoform): as the sequence (P18298 whole entry, looked up, canonical isoform) above

[24] = biological target: T1, S-adenosylmethionine synthetase (MAT 1 and MAT 2) (Rattus norvegicus); assay: Rate of conversion of [C14]-ATP to [C14]-Adomet in relation to KM value of methionine with methionine adenosyltransferase; assay type: protein assay; outline: as §5
[25] = biological target: T1, S-adenosylmethionine synthetase (MAT 1 and MAT 2) (Rattus norvegicus); assay: Substrate activity with […](M-Tform of rat methionine adenosyltransferase; assay type: protein assay; settings: concentration not given here
Outline: (§7)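 Derivative at 4 mM with [14C]ATP and 1.6 × 10^-5 units rat MAT, 1 h at 37 °C. [14C]AdoMet derivative separated by paper electrophoresis (pH 5.0 acetate) and counted. Result given as cpm per 10 µL above a control lacking the derivative. At least twice control counts scored as substrate activity.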

[26] = biological target: S-adenosylmethionine synthase isoform type-2 (Rattus norvegicus) (UniProt P18298); assay: as §3; settings: concentration not given here; outline: as §7

Chain of S-adenosylmethionine synthetase (MAT 1 and MAT 2) (Rattus norvegicus) (from UniProt P13444+P18298) (P18298 whole entry, looked up): as the sequence (P18298 whole entry, looked up, canonical isoform) above
Chain of S-adenosylmethionine synthetase (MAT 1 and MAT 2) (Rattus norvegicus) (from UniProt P13444+P18298) (P13444 whole entry, looked up): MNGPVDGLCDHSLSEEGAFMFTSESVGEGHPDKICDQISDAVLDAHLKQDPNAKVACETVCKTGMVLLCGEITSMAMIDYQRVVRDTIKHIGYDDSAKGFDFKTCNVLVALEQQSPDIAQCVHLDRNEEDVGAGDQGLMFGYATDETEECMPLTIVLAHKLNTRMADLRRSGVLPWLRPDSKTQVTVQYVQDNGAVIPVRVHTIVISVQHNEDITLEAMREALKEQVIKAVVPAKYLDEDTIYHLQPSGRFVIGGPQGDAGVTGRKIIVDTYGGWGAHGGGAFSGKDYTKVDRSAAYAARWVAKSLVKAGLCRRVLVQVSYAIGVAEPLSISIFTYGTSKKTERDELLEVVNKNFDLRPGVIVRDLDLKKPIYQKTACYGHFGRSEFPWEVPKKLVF
Chain of S-adenosylmethionine synthase isoform type-2 (Rattus norvegicus), P18298 (P18298 whole entry, canonical isoform): as the sequence (P18298 whole entry, looked up, canonical isoform) above

Compound: S-adenosylmethionine synthetase (MAT 1 and MAT 2) (Rattus norvegicus) (from UniProt P13444+P18298)
- Km (CSC[C@@H](C)C(N)C(=O)O): 20 mM
- Km (CSCC[C@](C)(N)C(=O)O): 21 mM
- Km (CSCC(C)C(N)C(=O)O [1]): 1.4 mM
- Km (CSCC[C@H](N)C(=O)O [2]): 0.0156 mM

Compound: S-adenosylmethionine synthase isoform type-2 (Rattus norvegicus), P18298
- Km [3]: 29 mM
- Km [4]: 14 mM
- Km (CSC(C)C[C@@H](N)C(=O)O): 10 mM
- Km (CSCC(C)C(N)C(=O)O [5]): 6.1 mM
- Km (CSCC[C@H](N)C(=O)O [6]): 0.005 mM

Compound: CSCC[C@](C)(N)C(=O)O
- inhibition [7]: 11%
- Substrate activity [8]: 241 c.p.m.
- Substrate activity [9]: 49 c.p.m.
- Ratio [10]: 1.3
- inhibition [11]: 15%
- Relative Vmax [12]: 27

Compound: CCCCN[C@@H](CCSC)C(=O)O
- Substrate activity [8]: 13 c.p.m.
- inhibition [19]: 0%
- inhibition [11]: 0%
- Substrate activity [18]: -15 c.p.m.

Compound: CS[C@@H](C)C[C@@H](N)C(=O)O
- inhibition [7]: 14%
- inhibition [14]: 9.7%
- Substrate activity [8]: 173 c.p.m.
- Substrate activity [18]: 30 c.p.m.

Compound: CSCC[C@H](N)C(=O)O
- Ratio [13]: 20000
- Relative Vmax [15]: 100
- Ratio [10]: 6400

Compound: CSC(C)C[C@@H](N)C(=O)O (stereo partly drawn)
- inhibition [7]: 24%
- Ratio [13]: 2.6
- Substrate activity [8]: 272 c.p.m.
- Relative Vmax [21]: 26
- inhibition [11]: 29%
- Substrate activity [18]: 624 c.p.m.

Compound: CN[C@@H](CCSC)C(=O)O
- inhibition [7]: 0%
- Substrate activity [8]: 36 c.p.m.
- inhibition [11]: 2.9%
- Substrate activity [18]: -9 c.p.m.

Compound: CSCC[C@@](C)(N)C(=O)O
- inhibition [14]: 4.8%
- Substrate activity [8]: 40 c.p.m.
- inhibition [19]: 3.7%
- Substrate activity [18]: 41 c.p.m.

Compound: CNCCC(N)C(=O)O (stereo not drawn)
- Substrate activity [23]: 37 cpm
- Substrate activity [24]: 33 cpm
- inhibition [25]: 0%
- inhibition [26]: 6.6%

Next, values leading:

- Ratio [13]: 4.4
- inhibition [14]: 68%
- Relative Vmax [15]: 27 and 12
- inhibition [16]: 65%
- Substrate activity [17]: 701 c.p.m.
- Ratio [10]: 8.6
- Substrate activity [18]: 838 c.p.m.
Compound: CSCC(C)C(N)C(=O)O (stereo not drawn)

- inhibition [7]: 15%
- Ratio [13]: 0.9
- Relative Vmax [20]: 26
- Substrate activity [8]: 381 c.p.m.
- inhibition [11]: 21%
- Substrate activity [18]: 333 c.p.m.
Compound: CSC[C@@H](C)[C@@H](N)C(=O)O

- inhibition [7]: 15%
- Ratio [13]: 1.9
- Substrate activity [8]: 731 c.p.m.
- Relative Vmax [21]: 27
- inhibition [11]: 24%
- Substrate activity [18]: 506 c.p.m.
Compound: CS[C@H](C)C[C@H](N)C(=O)O

- inhibition [7]: 8.7%
- Substrate activity [8]: 348 c.p.m.
- Ratio [10]: 1.8
- inhibition [11]: 15%
- Substrate activity [22]: 38 c.p.m.
- Relative Vmax [12]: 37
Compound: CSC[C@@H](C)C(N)C(=O)O (stereo partly drawn)

- inhibition [7]: 6.6%
- Substrate activity [8]: 191 c.p.m.
- inhibition [11]: 17%
- Substrate activity [18]: -10 c.p.m.
Compound: CSC[C@@H](C)[C@H](N)C(=O)O
